According to publication PMC2819033 (Journal of medicinal chemistry, 2009):
Read-outs that look alike come from different tables or passages of the source.

How the values were obtained:
[1] = tested on: A2780 (ovarian carcinoma) cells; test: MTT assay, A2780 cells; type: cell-based, Human; conditions: read-out: IC50 A2780, 96 h exposure
How it was run: (§1)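 Cells were kept in MEM with 10% heat-inactivated FBS, 1 mM pyruvate, 4 mM L-glutamine and 1% NEAA at 37 °C, 5% CO2. Seeding by trypsinization was SW480 2.5 × 103 and A2780 5.0 × 10^3 cells/well, with 24 h preincubation and 96 h exposure to serial dilutions. MTT was added for 4 h, formazan dissolved in DMSO, and read at 550 nm (reference 690 nm). IC50 was interpolated from T/C curves using ≥3 experiments, ≥6 replicates each.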

[2] = n-octanol/water partition coefficient, shake flask method; type: physicochemical; conditions: values of the aqua complexes
How it was run: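 Partition was measured by the shake-flask method. For the octanol phase, UV/vis was read at each complex's absorption maximum against n-octanol standards from 1 to 100 μM. For the aqueous phase, ruthenium was measured by ICP-MS (101Ru and 102Ru) with external calibration from 1 to 30 ppb. These samples were prepared in 5% HNO3 with 1 ppb 185Re as internal standard.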

[3] = tested on: SW480 (colon carcinoma) cells; test: MTT assay, SW480 cells; type: cell-based, Human; conditions: read-out: IC50 SW480, 96 h exposure
How it was run: as §1

[4] = tested on: uridine 5′-monophosphate (UMP); test: Nucleotide binding by 1H and 31P NMR, UMP
[5] = tested on: guanosine 5′-monophosphate (GMP); test: Nucleotide binding by 1H and 31P NMR, GMP; conditions: ratio complex/nucleotide
[6] = tested on: cytidine 5′-monophosphate (CMP); test: Nucleotide binding by 1H and 31P NMR, CMP
[7] = tested on: adenosine 5′-monophosphate (AMP); test: Nucleotide binding by 1H and 31P NMR, AMP; conditions: ratio complex/nucleotide
[8] = tested on: thymidine 5′-monophosphate (TMP); test: Nucleotide binding by 1H and 31P NMR, TMP
[9] = tested on: A2780 (ovarian carcinoma) cells; conditions: read-out: IC50 A2780; cited from earlier work
[10] = mononuclear analogue; cited from earlier work
[11] = tested on: 5637 (bladder cancer) cells; test: Crystal violet assay, 5637; type: cell-based, Human; conditions: read-out: IC50 5637, 96 h
How it was run: (§2)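 Crystal violet assay after 24 h preincubation. Adherent cells grown in RPMI with 10% heat-inactivated FBS and penicillin/streptomycin at 37 °C, 5% CO2; MCF-7 medium also had 1 mM sodium pyruvate and 1% nonessential amino acids. Seeding was 1.0 × 10^3 cells/well, or 250 cells/well for LCLC-103H. 20 mM DMF stocks were diluted 1000-fold in medium with 10% FCS for 96 h exposure. Bound dye was redissolved in 70% ethanol and read at 570 nm.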

[12] = tested on: 5637-oxo oxoplatin-resistant cells; test: Crystal violet assay, 5637-oxo; type: cell-based, Human; conditions: for Resistance factor 5637-oxo: 5637-oxo versus 5637; for IC50: read-out: IC50 5637-oxo, crystal violet, 96 h, oxoplatin-resistant line
How it was run: (§3)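 Resistant sublines were derived in-house by weekly exposure to rising oxoplatin concentrations over several months. Cells grew as adherent cultures in RPMI with 10% heat-inactivated FBS and penicillin/streptomycin at 37 °C, 5% CO2. After seeding at 1.0 × 10^3 cells/well and 24 h preincubation, cells had 96 h exposure to 20 mM DMF stocks diluted 1000-fold in medium. Crystal violet was redissolved in 70% ethanol and read at 570 nm.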

[13] = tested on: KYSE70-oxo oxoplatin-resistant cells; test: Crystal violet assay, KYSE70-oxo; type: cell-based, Human; conditions: for Resistance factor KYSE70-oxo: KYSE70-oxo versus KYSE70; for IC50: read-out: IC50 KYSE70-oxo, crystal violet, 96 h, oxoplatin-resistant line
How it was run: as §3

[14] = tested on: KYSE70 (esophagus cancer) cells; test: Crystal violet assay, KYSE70; type: cell-based, Human; conditions: read-out: IC50 KYSE70, 96 h
How it was run: as §2

[15] = tested on: A-427 (lung cancer) cells; conditions: read-out: IC50 A-427; crystal violet; cited from earlier work
[16] = tested on: SISO-oxo oxoplatin-resistant cells; test: Crystal violet assay, SISO-oxo; type: cell-based, Human; conditions: for Resistance factor SISO-oxo: SISO-oxo versus SISO; for IC50: read-out: IC50 SISO-oxo, crystal violet, 96 h, oxoplatin-resistant line
How it was run: as §3

[17] = tested on: DAN-G (pancreatic cancer) cells; conditions: read-out: IC50 DAN-G; crystal violet; cited from earlier work
[18] = tested on: SISO (cervical cancer) cells; test: Crystal violet assay, SISO; type: cell-based, Human; conditions: read-out: IC50 SISO, 96 h
How it was run: as §2

[19] = tested on: LCLC-103H (lung cancer) cells; conditions: read-out: IC50 LCLC-103H; crystal violet; cited from earlier work
[20] = tested on: RT-4 (bladder cancer) cells; conditions: read-out: IC50 RT-4; crystal violet; cited from earlier work
[21] = tested on: A-427 (lung cancer) cells; test: Crystal violet assay, A-427; type: cell-based, Human; conditions: read-out: IC50 A-427, 96 h
How it was run: as §2

[22] = tested on: MCF-7 (breast cancer) cells; test: Crystal violet assay, MCF-7; type: cell-based, Human; conditions: read-out: IC50 MCF-7, 96 h
How it was run: as §2

[23] = tested on: LCLC-103H (lung cancer) cells; test: Crystal violet assay, LCLC-103H; type: cell-based, Human; conditions: read-out: IC50 LCLC-103H, 96 h
How it was run: as §2

[24] = tested on: DAN-G (pancreatic cancer) cells; test: Crystal violet assay, DAN-G; type: cell-based, Human; conditions: read-out: IC50 DAN-G, 96 h
How it was run: as §2

[25] = tested on: RT-4 (bladder cancer) cells; test: Crystal violet assay, RT-4; type: cell-based, Human; conditions: read-out: IC50 RT-4, 96 h
How it was run: as §2

| IC50 [1] [µM] | log Poct/water ICP-MS [2] | log Poct/water UV/vis [2] | IC50 [3] [µM] | Compound | IC50 [11] [µM] | Resistance factor 5637-oxo [12] | IC50 [12] [µM] | Resistance factor KYSE70-oxo [13] | IC50 [13] [µM] | IC50 [14] [µM] | Resistance factor SISO-oxo [16] | IC50 [16] [µM] | IC50 [18] [µM] | also measured |
| --- | --- | --- | --- | --- | --- | --- | --- | --- | --- | --- | --- | --- | --- | --- |
| 84 ± 3 | −1.42 | −1.42 | 76 ± 4 | Cc1c([O-])c(=O)ccn1CCn1ccc(=O)c([O-])c1C.Cc1ccc(C(C)C)cc1.Cc1ccc(C(C)C)cc1.[Cl-].[Cl-].[Ru+2].[Ru+2] [1c, 1,2-Bis{chlorido[3-(oxo-κO)-2-methyl-4(1H)-pyridinonato-κO4](η ^6-p-cymene)ruthenium(II)}ethane] |  |  |  |  |  |  |  |  |  |  |
| 5.7 ± 0.5 | −1.28 | −1.23 | 2.5 ± 0.2 | Cc1c([O-])c(=O)ccn1CCCCCCCCn1ccc(=O)c([O-])c1C.Cc1ccc(C(C)C)cc1.Cc1ccc(C(C)C)cc1.[Cl-].[Cl-].[Ru+2].[Ru+2] [5c, 1,8-Bis{chlorido[3-(oxo-κO)-2-methyl-4(1H)-pyridinonato-κO4](η ^6-p-cymene)ruthenium}octane] |  |  |  |  |  |  |  |  |  | reaction with UMP [4]: no reaction was observed; formation of GMP adducts [5]: proceeded rapidly and quantitatively up to a ratio of 2:1; reaction with CMP [6]: no reaction was observed; formation of AMP adducts [7]: proceeded rapidly and quantitatively up to a ratio of 2:1; reaction with TMP [8]: no reaction was observed |
|  |  |  | > 100 | Cc1ccc(C(C)C)cc1.Cc1occc(=O)c1[O-].[Cl-].[Ru+2] [[RuCl(cym)(mal)] 8, chlorido(maltolato-κO^2)(η^6-p-cymene)ruthenium(II)] |  |  |  |  |  |  |  |  |  | IC50 [9]: > 100 µM; pKa values [10]: 9.23 |
|  |  |  |  | N.N.[Cl][Pt][Cl] [cisplatin] | 0.37 ± 0.01 | 2.9 | 1.1 ± 0.4 | 2.4 | 1.7 ± 0.4 | 0.72 ± 0.11 | 2.1 | 0.58 ± 0.08 | 0.28 ± 0.04 | IC50 [15]: 1.96 ± 0.54 µM; IC50 [17]: 0.73 ± 0.34 µM; IC50 [19]: 0.9 ± 0.19 µM; IC50 [20]: 1.61 ± 0.16 µM |
| 88 ± 12 |  |  | 42 ± 1 | CCCn1ccc(=O)c([O-])c1C.Cc1ccc(C(C)C)cc1.[Cl-].[Ru+2] [compound 7, chlorido[2-methyl-3-(oxo-κO)-1-propyl-4(1H)-pyridinonato-κO4](η^6-p-cymene)ruthenium(II)] |  |  |  |  |  |  |  |  |  |  |
|  |  |  |  | N.N.[Cl-].[Cl-].[OH-].[OH-].[Pt+4] [oxoplatin] | 3.1 ± 1.5 | 3.4 | 10.6 ± 1.3 | 2.1 | 8.8 ± 5.2 | 4.2 ± 2.8 | 3.1 | 5.2 ± 0.9 | 1.7 ± 0.4 | IC50 [21]: 13 ± 2.7 µM; IC50 [22]: 5.5 ± 1.1 µM; IC50 [23]: 17.2 ± 5.1 µM; IC50 [24]: 11.8 ± 3.2 µM; IC50 [25]: 26 ± 8 µM |
